DDE Tn7 FP inh = inhibitors of Tn7 peptide binding to human fibrin DD(E). AID 720508. FP displacement of FITC-Tn7 peptide from fibrin DD(E); 0% = median of compound wells per plate. P02675. 370,000 compounds, 0.13% hits. inhibition, % at 8.3 µM;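 active = inhibition above the mean of compounds falling within the control limits plus 3 SD of them, cut at about 14% in these data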;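 note: 0% = plate median of compound wells and 100% = 10 µM Aha-Tn7 peptide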
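Also added: labelled Tn7 tracer, 0.1 µM; Assay system: human fibrin DD(E) protein; Amount: 2 µM fibrin DD(E); Schedule: 10 min compound pre-incubation, 3 h probe incubation at room temperature; Repeats: one replicate per compound; Read-out basis: percent inhibition; Measured by: fluorescence polarization of the labelled Tn7 tracer.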
PLCb3 inh = blocks human PLC-beta3 enzyme activity; Q01970; 370,000 compounds, 0.18% hits; inhibition, % at 12.2 µM; Purified PLC-beta3, fluorogenic substrate, fluorescence; AID 720704; in the data active = inhibition above about 11%;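 note: 0% = median of compound wells on plate and 100% = full blocker control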
DDE Tn6 FP inh = inhibitors of Tn6 peptide binding to human fibrin DD(E) | P02675 | Fibrin DD(E) TRITC-Tn6 fluorescence polarization displacement | inhibition, % at 8.3 µM | 370,000 compounds, 0.21% hits | AID 720509;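 active = inhibition above a per-campaign cutoff: mean of compounds within control limits plus 3 SD, cut at about 15% in these data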;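 note: 0% = median of all compound wells on the plate and 100% = blocking peptide control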
FID counter = counter-screen for HCV NS3 helicase inhibitors: DNA intercalator displacement | DNA fluorescent intercalator displacement, fluorescence | inhibition, % at 7.9 µM | 290,000 compounds, 0.17% hits | AID 1845; in the data active = inhibition above about 37%;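 note: 0% = vehicle and 100% = reference compound; higher means more ethidium bromide displaced from hairpin DNA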
PLC-gamma1 inh = PLC-gamma1 (human) inhibition, primary screen. AID 720700. P19174. purified PLC-gamma1, fluorogenic substrate, fluorescence. 370,000 compounds, 0.84% hits. inhibition, % at 12.2 µM
Target sequence (P19174 whole entry, looked up): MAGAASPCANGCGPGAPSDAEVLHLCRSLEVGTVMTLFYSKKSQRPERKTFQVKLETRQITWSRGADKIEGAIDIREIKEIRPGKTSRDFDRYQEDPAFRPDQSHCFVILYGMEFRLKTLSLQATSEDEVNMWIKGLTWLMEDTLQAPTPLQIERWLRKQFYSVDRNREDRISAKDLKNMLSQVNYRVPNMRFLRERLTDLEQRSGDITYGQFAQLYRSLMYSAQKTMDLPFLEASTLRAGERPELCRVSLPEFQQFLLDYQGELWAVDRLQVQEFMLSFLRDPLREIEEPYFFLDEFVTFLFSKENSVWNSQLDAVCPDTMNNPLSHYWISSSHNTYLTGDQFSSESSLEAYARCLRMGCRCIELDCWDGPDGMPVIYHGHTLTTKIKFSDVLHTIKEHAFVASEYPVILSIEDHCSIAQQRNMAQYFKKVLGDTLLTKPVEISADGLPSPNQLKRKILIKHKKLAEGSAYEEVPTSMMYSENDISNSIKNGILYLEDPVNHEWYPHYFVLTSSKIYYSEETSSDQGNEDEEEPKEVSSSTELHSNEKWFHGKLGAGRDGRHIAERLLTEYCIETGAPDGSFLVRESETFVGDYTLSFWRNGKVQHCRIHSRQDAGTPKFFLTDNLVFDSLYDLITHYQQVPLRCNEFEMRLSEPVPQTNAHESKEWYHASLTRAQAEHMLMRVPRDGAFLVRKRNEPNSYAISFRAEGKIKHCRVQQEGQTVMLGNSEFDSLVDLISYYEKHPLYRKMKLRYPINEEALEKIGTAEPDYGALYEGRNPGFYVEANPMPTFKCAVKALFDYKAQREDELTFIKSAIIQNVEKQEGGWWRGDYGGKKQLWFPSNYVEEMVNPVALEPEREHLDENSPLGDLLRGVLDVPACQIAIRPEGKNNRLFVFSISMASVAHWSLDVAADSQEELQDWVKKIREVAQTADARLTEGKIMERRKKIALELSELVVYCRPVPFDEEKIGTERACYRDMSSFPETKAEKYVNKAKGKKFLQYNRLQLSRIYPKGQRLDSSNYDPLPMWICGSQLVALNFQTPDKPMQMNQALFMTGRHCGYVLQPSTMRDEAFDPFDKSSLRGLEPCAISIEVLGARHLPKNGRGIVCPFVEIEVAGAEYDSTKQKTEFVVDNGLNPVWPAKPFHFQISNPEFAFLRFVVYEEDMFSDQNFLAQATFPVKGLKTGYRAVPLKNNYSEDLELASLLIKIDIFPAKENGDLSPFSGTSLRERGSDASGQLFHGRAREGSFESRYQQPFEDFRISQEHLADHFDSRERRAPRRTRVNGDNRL
PLCgamma1 ctr = PLC-gamma1 inhibition, counter-screen for PLC-beta3 hits; shares compounds with PLC-gamma1 inh; purified PLC-gamma1, fluorogenic substrate, fluorescence; inhibition, % at 12.3 µM; 3,300 compounds, 3.1% hits; AID 743258
PLCbeta3 conf = confirmation of human PLC-beta3 inhibitors | shares compounds with PLC-gamma1 inh | purified PLC-beta3, fluorogenic substrate fluorescence | inhibition, % at 12.3 µM | 3,300 compounds, 1% hits | AID 743261; in the data active = inhibition above about 11%
* = called active by the depositor; . = not tested or not shown. This is a sample that favours compounds with a hit; in the whole collection about 1.4% have one here. Cut-off read from the data, not from the text of the source, unless noted: active = inhibition above about 9.5%; inactive = the rest.

SMILES | DDE Tn7 FP inh | PLCb3 inh | DDE Tn6 FP inh | FID counter | PLC-gamma1 inh | PLCgamma1 ctr | PLCbeta3 conf
Cc1occc1C(=O)NCc1ccc2c(c1)OCO2 | -6 | 4 | -3 | -8 | 11* | -7 | -1
COc1ccc(CCNC(=O)C2CC(=O)N(C3CCCCC3)C2)cc1OC (configuration not stated) | -8 | -2 | -3 | -30 | 11* | -1 | 0
C#CCOCCOCCOCCNc1nc(N2CCN(C(=O)C(Cc3ccc(O)cc3)n3cc(C(N)CC(C)C)nn3)CC2)nc(N2CCN(C(=O)C(Cc3cc4ccccc4[nH]3)n3cc(C(N)C(C)CC)nn3)CC2)n1 (configuration not stated) | . | . | . | 33 | . | . | .
Cc1c(C)n(C)c2ccc(C(=O)NCCCN3CCN(C)CC3)cc12 | -3 | -20 | -2 | 9 | -5 | . | .
CC(=O)Nc1cccc(-c2ccnc3c2CC(C(=O)NCC2CCOCC2)O3)c1 (configuration not stated) | 0 | 13* | 9 | . | 12* | -1 | 3
CCCCN1C(=O)/C(=C/C=C2\SCCN2C)SC1=S | -29 | -12 | -14 | 3 | -7 | . | .
CCC1Sc2ccccc2N(CC(=O)NCc2ccccc2OC)C1=O (configuration not stated) | -5 | 1 | -7 | -20 | 2 | . | .
CC(=O)Nc1ccc(/C=N/NC(=S)NC(C)C)cc1 | 2 | 3 | -8 | 3 | 12* | -6 | 1
CSc1ccccc1OCc1cc(C(=O)NCCn2ccnc2C)no1 | -6 | -8 | 1 | 9 | -1 | . | .
O=C(CNC(=O)c1ccc(Br)o1)NC12CC3CC(CC(C3)C1)C2 | -5 | 4 | 3 | -21 | 9.9* | 1 | 4
CCC(=O)N(CC)c1nc(-c2ccc(OC)cc2)cs1 | 2 | 2 | 2 | -5 | 0 | . | .
C=CC[C@@H](CC(=O)N(CCO)Cc1ccccc1)C(=O)NC[C@H](OC(=O)[C@@H](CC=C)Cc1ccc(F)cc1)c1ccccc1 | -2 | 4 | -7 | . | 10* | -5 | -1
CCSC1=C(C#N)C2(CCCCC2)C(C#N)C(=O)N1 (configuration not stated) | 0 | 2 | -1 | -2 | 13* | -6 | -5
COC[C@H]1CCCN1c1ccc2c(c1)O[C@@H](COCc1ccccc1)CN([C@H](C)c1ccccc1)S2(=O)=O | -1 | -4 | -7 | . | 10* | -3 | -2
CC1Oc2ccccc2N(CC(=O)Nc2ccc3c(c2)OCCO3)C1=O (configuration not stated) | -3 | 9 | 7 | -1 | 11* | -4 | 1
CCc1ccc(NC(=O)CCNC(=O)Cn2cnc3ccccc3c2=O)cc1 | 0 | -4 | 6 | -18 | 3 | . | .
C=CCNC(=S)N/N=C/c1ccc(OCc2ccccc2Cl)cc1 | 5 | -1 | -1 | -7 | 10* | -5 | -9
O=C(Cn1cnc2sc(-c3ccccc3)cc2c1=O)NCc1ccccc1 | -6 | 4 | 0 | -1 | 9.5* | -37 | -84
CCCNC(=O)c1cccc(Cn2nc(C)c(Br)c2C)c1 | 0 | 8 | 1 | -23 | 12* | -2 | 0
O=C1CCCN1c1cccc(Br)c1 | 6 | 1 | 1 | 0 | 0 | . | .
COc1ccc2c(c1OC)c(=O)n1c3ccc(OC(C)C(=O)NCCCN4CCOCC4)cc3c3ccnc2c31 (configuration not stated) | . | . | . | 17 | . | . | .
c1csc(C(c2nnnn2C2CCCCC2)N2CCN(c3nc4ccccc4s3)CC2)c1 (configuration not stated) | 4 | 6 | 0 | -1 | 11* | -1 | 1
O=C(NC1CCN(C(=S)Nc2ccc(F)cc2)CC1)C1CCCCC1 | -4 | -7 | -1 | -10 | 0 | . | .
CCCCCC(=O)Nc1cc(N(C)C)nc2ccccc12 | -1 | -40 | 3 | 16 | -28 | . | .
Cc1cc(C(=O)NNC(=S)NCc2ccccc2)cs1 | 0 | 13* | -4 | -7 | -1 | -9 | 5
SMILES | DDE Tn7 FP inh | PLCb3 inh | DDE Tn6 FP inh | FID counter | PLC-gamma1 inh | PLCgamma1 ctr | PLCbeta3 conf
COc1ccc(OCC(=O)NC2CCCCCCC2)cc1 | -9 | -4 | -5 | -26 | 11* | -3 | -2
O=C(CCN1CCOCC1)NNC(=O)Nc1cccc([N+](=O)[O-])c1 | 3 | -6 | -1 | -4 | 0 | . | .
Cc1cccc(NC(=O)CN(C)S(=O)(=O)c2ccc(Br)cc2)n1 | 1 | 2 | 0 | -11 | 10* | -7 | -4
O=C(Nc1cccc(-c2ccc(N3CCOCC3)nn2)c1)c1ccc([N+](=O)[O-])cc1 | 3 | -6 | -11 | . | 2 | . | .
Cc1csc(N/N=C/c2ccc(O)c([N+](=O)[O-])c2)n1 | -4 | 3 | -4 | 0 | 4 | . | .
c1ccc2oc(SCc3cn4ccsc4n3)nc2c1 | 3 | 9 | -6 | -6 | 9.5* | -1 | -1
CCOc1cc(/C=N/NC(=O)c2ccc(CN3CCOCC3)cc2)ccc1OC | -4 | -48 | 1 | -15 | -37 | . | .
CCOC(=O)CSCc1csc(CC(=O)Nc2ccccc2C)n1 | 2 | -10 | 3 | -16 | 1 | . | .
CC(C)C(=O)N=c1sc2cccc(F)c2n1C | -5 | 0 | 0 | -4 | 2 | . | .
C[C@H](CO)N1C[C@H](C)[C@@H](CN(C)S(=O)(=O)c2ccccc2)Oc2c(NC(=O)Nc3ccc(C(F)(F)F)cc3)cccc2C1=O | 2 | 4 | -8 | . | 3 | . | .
O=C(NCc1cccnc1)Nc1ccc(Cl)c(Cl)c1 | 4 | -2 | -3 | -1 | 9.6* | -5 | -1
Cc1cc(C(=O)NNC(=S)NCC(C)C)cs1 | -4 | 13* | 0 | -2 | 0 | -4 | 14*
Cc1cc2oc(C(=O)Nc3nonc3C)c(C)c2cc1C | 2 | -11 | -4 | -15 | 9.6* | -13 | -13
CC(=O)Oc1ccc(C(=O)O)cc1OC(C)=O | 1 | -1 | -5 | 1 | 1 | . | .
C=CCC[C@H](Cc1ccc(F)cc1)C(=O)OC[C@@H](Cc1c[nH]c2ccccc12)NC(=O)[C@H](CC=C)CC(=O)N(CCO)Cc1ccccc1 | -7 | 5 | -5 | . | 12* | -6 | -2
CCNC(=O)C(C)Sc1ccc(Cl)cc1 (configuration not stated) | 2 | 0 | -5 | -1 | 0 | . | .
CC(SC(=S)N1CCOCC1)C(=O)O (configuration not stated) | -5 | 2 | 5 | 2 | 12* | -5 | -3
CCC(C)C(NC(=O)C1CCC(C)CC1)C(=O)NCCCN1CCCCC1CC (configuration not stated) | 2 | 0 | 0 | 10 | 0 | . | .
